Active and inactive are the calls of the source.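 The calls were made as follows, unless noted: active = GFP response above 150% of the DMSO level; inconclusive = fewer than 70 events counted for a yeast strain; inactive = the rest.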
Columns and labels:
[1] = RPL19A-GFP modulators, yeast TOR pathway, confirmation, cell-based, S. cerevisiae, flow cytometry, cherry picks, mother/daughter gates (AID 2270;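 active = GFP response below 50% of the DMSO control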); details: S. cerevisiae RPL19A-GFP strain, 3 h, at 10 µM, stronger effect = lower value, 100 = same GFP as DMSO wells
[2] = LAP4-GFP expression modulators in yeast, confirmation, cell-based, cherry picks, flow cytometry, mother/daughter gates (AID 2271;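 active = GFP response above 150% of the DMSO control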;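 also: ratio of sample to DMSO plate mean so 100% equals DMSO level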); details: S. cerevisiae LAP4-GFP strain, 3 h, at 10 µM, stronger effect = higher value, 100 means same as DMSO control
Method in brief: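 System: Alexa 633-stained baker's yeast GFP-fusion strain / Medium: synthetic complete (SC) yeast growth medium / Doses: compound at 10 µM, single point / Times: 3 h treatment at 30 °C with rotation / Detection: HT flow cytometry, GFP fluorescence channel / Benchmarks: DMSO-only negative wells, rapamycin 400 ng/mL positive wells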

[3] = modulators of MEP2-GFP levels in yeast, confirmation, S. cerevisiae, flow cytometry GFP, cherry picks (AID 2272;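 active = GFP response above 150% of the DMSO control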;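 also: ratio of well signal to plate DMSO mean so 100% equals DMSO level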); details: S. cerevisiae MEP2-GFP strain, 3 h, at 10 µM, stronger effect = higher value
[4] = AGP1-GFP expression modulators, hit retest, confirmation, cell-based, flow cytometry, S. cerevisiae, cherry picks (AID 2273);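 also: median GFP channel fluorescence over the whole cell population gate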; details: S. cerevisiae AGP1-GFP strain, 3 h, at 10 µM
[5] = modulators of CIT2-GFP expression in yeast, confirmation, S. cerevisiae, GFP fusion, cherry picks, mother/daughter gates (AID 2274); details: S. cerevisiae CIT2-GFP strain, flow cytometry, 3 h, at 10 µM, stronger effect = higher value
[6] = measured here: daughter cell gate
[7] = measured here: mother cell gate
[8] = measured here: daughter cell gate response
[9] = measured here: mother cell gate response

Row | SMILES | GFP response vs DMSO [1] | GFP response vs DMSO [1, 6] [%] | GFP response vs DMSO [1, 7] [%] | GFP response relative to DMSO [2] | GFP response relative to DMSO [2, 8] [%] | GFP response relative to DMSO [2, 9] [%] | GFP response vs DMSO [3] | GFP response, % of DMSO [4] | GFP response, % of DMSO [5] | GFP response, % of DMSO [5, 6] [%] | GFP response, % of DMSO [5, 7] [%]
1 | Cc1ccc(C(=O)O/N=C(\N)Cc2cccs2)c(Cl)c1 | 104% (inactive) | 102 | 99.3 | 125% (inactive) | 114 | 123 | 105% (inactive) | 70.7% (inactive) | 129% (inactive) | 117 | 129
2 | Cc1ccc(NC(=S)N2CCSC2c2cccs2)cc1 (centres undefined) | 98.5% (inactive) | 98.1 | 97.8 | 97.7% (inactive) | 99 | 97.4 | 108% (inactive) | 101% (inactive) | 103% (inactive) | 99.3 | 103
3 | O=C(CSc1ccc(-c2ccccn2)nn1)N1CCCCC1 | 99.9% (inactive) | 100 | 99 | 101% (inactive) | 101 | 101 | 99.5% (inactive) | 103% (inactive) | 99.3% (inactive) | 100 | 96.8
4 | COc1ccc(-c2cc(C(F)(F)F)nc(S(C)(=O)=O)n2)cc1 | 102% (inactive) | 104 | 96.1 | 136% (inactive) | 134 | 133 | 130% (inactive) | 116% (inactive) | 95.2% (inactive) | 98.1 | 86.9
5 | Cc1onc(-c2ccccc2)c1C(=O)NC(=S)NNC(=O)c1ccco1 | 101% (inactive) | 101 | 102 | 102% (inactive) | 104 | 103 | 102% (inactive) | 98.1% (inactive) | 104% (inactive) | 106 | 99.7
6 | Cc1ccc(C(c2cc(Cl)c3cccnc3c2O)N2CCN(C)CC2)cc1 (centres undefined) | 81.4% (inactive) | 94.4 | 67.7 | 184% (active) | 141 | 208 | 116% (inactive) | 95.9% (inactive) | 119% (inactive) | 97.4 | 113
7 | COCCN(CCOC)S(=O)(=O)c1ccc(C(=O)Nc2nnc(C)o2)cc1 | 100% (inactive) | 100 | 101 | 99.5% (inactive) | 97.5 | 98.4 | 99% (inactive) | 100% (inactive) | 102% (inactive) | 103 | 101
8 | COc1cc(C(O)P(=O)(OCC(C)C)OCC(C)C)cc(OC)c1OC (centres undefined) | 99.5% (inactive) | 99.8 | 99.7 | 100% (inactive) | 102 | 98.5 | 104% (inactive) | 100% (inactive) | 101% (inactive) | 100 | 99.1
9 | O=C(Nc1nccs1)C1CCCN1S(=O)(=O)c1ccc(F)cc1 (centres undefined) | 98.8% (inactive) | 99.8 | 100 | 96.2% (inactive) | 100 | 95.2 | 100% (inactive) | 100% (inactive) | 110% (inactive) | 103 | 114
10 | CCc1noc(C)c1C(=O)Nc1nc(-c2cc(C)ccc2C)c(C)s1 | 103% (inactive) | 103 | 103 | 95% (inactive) | 95.6 | 99.3 | 100% (inactive) | 94.1% (inactive) | 106% (inactive) | 99.7 | 107
11 | O=S(=O)(/N=C(\Sc1ccc(Cl)cc1)c1ccccc1)c1ccccc1 | 93.1% (inactive) | 94.4 | 90.2 | 182% (active) | 145 | 178 | 99.3% (inactive) | 101% (inactive) | 90.3% (inactive) | 92.3 | 83.7
12 | Cc1nc(Sc2ccc(Br)cc2)c(C#N)c(C)c1[N+](=O)[O-] | 106% (inactive) | 105 | 104 | 98.2% (inactive) | 97.5 | 98.4 | 101% (inactive) | 96.1% (inactive) | 98.8% (inactive) | 97.4 | 76
13 | Cc1n[nH]c(C)c1N1C(=O)c2cccc3c(Br)ccc(c23)C1=O | 101% (inactive) | 100 | 101 | 98.8% (inactive) | 99.3 | 98.5 | 104% (inactive) | 92.5% (inactive) | 96.4% (inactive) | 96.4 | 94.5
14 | O=C(c1ccccc1F)N1CCN(c2ccccc2F)CC1 | 101% (inactive) | 99.8 | 102 | 98.7% (inactive) | 100 | 99.3 | 100% (inactive) | 95% (inactive) | 104% (inactive) | 105 | 105
15 | O=C1CC(SCc2nc3ccccc3[nH]2)C(=O)N1c1cccc(F)c1 (centres undefined) | 98.7% (inactive) | 99.3 | 97.5 | 104% (inactive) | 105 | 105 | 99.3% (inactive) | 102% (inactive) | 103% (inactive) | 103 | 103
16 | CC(C)(C)C(=O)C(Cl)C(=O)Nc1ccccc1 (centres undefined) | 79.7% (inactive) | 89.6 | 72.1 | 300% (active) | 186 | 271 | 145% (inactive) | 135% (inactive) | 126% (inactive) | 106 | 115
17 | COC(=O)c1ccc(C2Nc3cccc4cccc(c34)N2)cc1 | 105% (inactive) | 102 | 106 | 129% (inactive) | 123 | 133 | 103% (inactive) | 92.8% (inactive) | 93% (inactive) | 90.2 | 93.2

Row | SMILES | GFP response vs DMSO [1] | GFP response vs DMSO [1, 6] [%] | GFP response vs DMSO [1, 7] [%] | GFP response relative to DMSO [2] | GFP response relative to DMSO [2, 8] [%] | GFP response relative to DMSO [2, 9] [%] | GFP response vs DMSO [3] | GFP response, % of DMSO [4] | GFP response, % of DMSO [5] | GFP response, % of DMSO [5, 6] [%] | GFP response, % of DMSO [5, 7] [%]
18 | Oc1c(Br)cc(Br)cc1C=NCc1ccccc1 | 101% (inactive) | 91.3 | 101 | 135% (inactive) | 105 | 137 | 112% (inactive) | 99.7% (inactive) | 104% (inactive) | 108 | 92.1
19 | COc1cc(NC(=O)c2ccccc2F)ccc1NC(=O)c1cc2ccccc2o1 | 87.2% (inactive) | 90.2 | 88.8 | 97% (inactive) | 97.5 | 97.3 | 107% (inactive) | 101% (inactive) | 100% (inactive) | 97.4 | 98.1
20 | O=C(Nc1ccc(Cl)cc1Cl)c1cccc(N2C(=O)C=CC2=O)c1 | 76.5% (inactive) | 70.3 | 65.5 | 204% (active) | 123 | 179 | 111% (inactive) | 99.1% (inactive) | 96.9% (inactive) | 105 | 80.7
21 | CCN(CC)c1ccc2cc(-c3nc4ccccc4[nH]3)c(=O)oc2c1 | 108% (inactive) | 106 | 111 | 107% (inactive) | 99.3 | 113 | 185% (active) | 108% (inactive) | 135% (inactive) | 132 | 136
22 | C=CCNC(=O)/C(C#N)=C/c1c(N(Cc2ccccc2)Cc2ccccc2)nc2ccccn2c1=O | 98.8% (inactive) | 98.6 | 98.8 | 99.8% (inactive) | 99.7 | 99.2 | 103% (inactive) | 101% (inactive) | 94.7% (inactive) | 96.8 | 94.7
23 | Cc1ccc(C=C2C(Cl)=C(Cl)C(Cl)=C2Cl)cc1 | 103% (inactive) | 102 | 97.7 | 148% (inactive) | 139 | 161 | 114% (inactive) | 105% (inactive) | 106% (inactive) | 105 | 94.7
24 | Cc1c(C)c2ccc(OCC(=O)NCCCn3ccnc3)cc2oc1=O | 97.8% (inactive) | 97.4 | 98.5 | 96.7% (inactive) | 96 | 96.1 | 105% (inactive) | 97.6% (inactive) | 101% (inactive) | 101 | 101
25 | Cn1cc(/C=C/c2cc[n+](C)cc2)c2cc(Cl)ccc21 | 99.2% (inactive) | 97.9 | 100 | 111% (inactive) | 112 | 110 | 122% (inactive) | 111% (inactive) | 125% (inactive) | 128 | 124
26 | Clc1ccc(C2=NNC(=NCc3ccccc3)SC2)cc1 | 95.6% (inactive) | 94.6 | 86.8 | 97.9% (inactive) | 97.6 | 98.3 | 98.3% (inactive) | 93.9% (inactive) | 99.7% (inactive) | 101 | 98.5
27 | Cc1ccccc1OCC(=O)NNC(=S)NC(=O)c1ccco1 | 122% (inactive) | 111 | 118 | 147% (inactive) | 135 | 137 | 129% (inactive) | 110% (inactive) | 125% (inactive) | 122 | 112
28 | CCCc1ccc(C(=O)N2CCN(c3ccccc3OCC)CC2)cc1 | 99.1% (inactive) | 98.8 | 99.2 | 95.3% (inactive) | 93.6 | 93.6 | 97.5% (inactive) | 96.9% (inactive) | 96.4% (inactive) | 96.4 | 94.5
29 | O=C1c2ccsc2SCCN1Cc1ccc(Cl)cc1Cl | 96% (inactive) | 94.2 | 95.5 | 108% (inactive) | 107 | 110 | 94.7% (inactive) | 98.2% (inactive) | 90.1% (inactive) | 90.2 | 91.9
30 | CN(C)c1ccc(/C=N/NC(=O)c2ccc(Cl)cc2)cc1 | 98% (inactive) | 97 | 97.4 | 102% (inactive) | 97.9 | 103 | 102% (inactive) | 100% (inactive) | 97.8% (inactive) | 98.3 | 95.6
31 | CC(=O)c1ccc(NC(=O)CN2CCC(NC(=O)C3CCCCC3)CC2)cc1 | 102% (inactive) | 102 | 103 | 98.8% (inactive) | 97.9 | 99.5 | 104% (inactive) | 95.6% (inactive) | 96.4% (inactive) | 98.3 | 95.6
32 | CCC(=O)Oc1oc(-c2ccccc2)nc1C=Nc1ccc(C)cc1 | 103% (inactive) | 103 | 103 | 111% (inactive) | 113 | 113 | 126% (inactive) | 102% (inactive) | 108% (inactive) | 110 | 109
33 | CCCCCCCCC/C(=N\O)c1ccccn1 | 85% (inactive) | 81.4 | 82.6 | 214% (active) | 170 | 213 | 108% (inactive) | 89.3% (inactive) | 97.2% (inactive) | 90.5 | 97.1
34 | O=[N+]([O-])c1ccccc1OCCOc1ccccc1[N+](=O)[O-] | 103% (inactive) | 101 | 100 | 106% (inactive) | 101 | 101 | 102% (inactive) | 106% (inactive) | 105% (inactive) | 103 | 98.5

Source: PubChem BioAssay
